These results are taken from ChEMBL document CHEMBL1138275, “Activity of sulfonium bisphosphonates on tumor cell lines” (J Med Chem, 2007).

The test system of one assay is NCI-H460. Put plainly: Growth inhibition of human NCI-H460 cells after 4 days by MTT assay. In kind it is functional, cell-based. The following applies: NCI-H460, 96 h. An outline of the steps: (§1)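 Cell lines from NCI, grown in RPMI-1640 with 2 mM L-glutamine and 10% FBS at 37 °C, 5% CO2, 100% humidity. Aqueous 0.01 M stocks, half-log serial dilutions in medium, typically 316 µM to 10 nM. 5000 cells/well exposed 4 days. MTT added for 2 h, detergent lysis, overnight dark at room temperature, A600 read. IC50 from rectangular hyperbolic fit of percent inhibition.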
A general note: Formazan colour is commonly taken as a measure of viable cells.

The next assay has as its system MCF7. Put plainly: Growth inhibition of human MCF7 cells after 4 days by MTT assay. The following applies: MCF7, 96 h. In kind it is functional, cell-based.
For another assay, the system named is SF-268. In words: Growth inhibition of human SF268 cells after 4 days by MTT assay. In kind it is functional, cell-based. The following applies: SF-268, 96 h. An outline of the steps:
as §1

Assay [1] concerns the target T1, Farnesyl pyrophosphate synthase (Homo sapiens, UniProt P14324).
T1 sequence (P14324 whole entry): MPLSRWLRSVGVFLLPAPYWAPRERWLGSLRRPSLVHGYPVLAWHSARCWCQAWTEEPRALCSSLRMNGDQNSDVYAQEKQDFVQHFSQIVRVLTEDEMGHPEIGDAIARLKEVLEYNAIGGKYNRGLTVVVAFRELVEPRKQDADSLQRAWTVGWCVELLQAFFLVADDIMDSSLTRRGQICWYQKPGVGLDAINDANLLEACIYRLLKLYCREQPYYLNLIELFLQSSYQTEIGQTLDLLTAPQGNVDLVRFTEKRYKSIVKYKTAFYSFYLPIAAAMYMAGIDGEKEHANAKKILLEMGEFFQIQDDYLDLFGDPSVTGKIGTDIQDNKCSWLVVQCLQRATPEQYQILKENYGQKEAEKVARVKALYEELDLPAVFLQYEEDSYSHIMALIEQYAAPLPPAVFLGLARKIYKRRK
Put plainly: Inhibition of human FPPS. The following applies: read-out: IC50.

Take `CCC[S+](C)CC(O)(P(=O)([O-])O)P(=O)(O)O` (stereo unspecified): the IC50 in the assay on NCI-H460 (read-out: IC50) is 74.1 µM; in the assay with NCI-H460 (read-out: pIC50 (converted)), 79.4 µM; in the assay on MCF7 (read-out: IC50) it was 162 µM; in the assay on MCF7 (read-out: pIC50 (converted)) it was 158 µM; in the assay on SF-268 (read-out: IC50), 96.1 µM; in the assay with SF-268 (read-out: pIC50 (converted)), 100 µM.
Turning to `CCC[S+](C)CC(P(=O)([O-])O)P(=O)(O)O` (stereo unspecified), the IC50 in the assay on NCI-H460 (read-out: IC50) was 95.5 µM; with NCI-H460 (read-out: pIC50 (converted)) it was 100 µM; with MCF7 (read-out: IC50) it was 240 µM; with MCF7 (read-out: pIC50 (converted)), 251 µM; in the assay with SF-268 (read-out: IC50) it was 223 µM; in the assay with SF-268 (read-out: pIC50 (converted)) it was 200 µM. Moreover, the IC50 in assay [1] worked out at 0.53 µM.
In the case of `CCCCC[S+](C)CCC(O)(P(=O)([O-])O)P(=O)(O)O` (stereo unspecified), the IC50 is 200 µM in the assay on NCI-H460 (read-out: IC50); 200 µM in the assay on NCI-H460 (read-out: pIC50 (converted)); 389 µM in the assay on MCF7 (read-out: IC50); 398 µM in the assay on MCF7 (read-out: pIC50 (converted)); 196 µM in the assay on SF-268 (read-out: IC50); 200 µM in the assay on SF-268 (read-out: pIC50 (converted)).
`CCC[S+](C)CCC(O)(P(=O)([O-])O)P(=O)(O)O` (stereo unspecified): the IC50 in the assay with NCI-H460 (read-out: IC50) was 759 µM; in the assay with NCI-H460 (read-out: pIC50 (converted)) it was 794 µM; in the assay with MCF7 (read-out: IC50), 813 µM; in the assay with MCF7 (read-out: pIC50 (converted)) it was 794 µM; in the assay with SF-268 (read-out: IC50), 714 µM; with SF-268 (read-out: pIC50 (converted)) it was 631 µM.
In the case of `C[S+](CCCCCc1ccccc1)CC(P(=O)([O-])O)P(=O)(O)O` (stereo unspecified), the IC50 in the assay on NCI-H460 (read-out: IC50) is 23.4 µM; in the assay on NCI-H460 (read-out: pIC50 (converted)) it was 25.1 µM; in the assay on MCF7 (read-out: IC50) it was 21.4 µM; in the assay on MCF7 (read-out: pIC50 (converted)), 20 µM; in the assay with SF-268 (read-out: IC50), 17.9 µM; in the assay with SF-268 (read-out: pIC50 (converted)), 15.8 µM.
As for `CCCCCCCCCCCCCCCC[S+](C)CC(P(=O)([O-])O)P(=O)(O)O` (stereo unspecified), the IC50 in the assay with NCI-H460 (read-out: IC50) was 1.41 µM; in the assay with NCI-H460 (read-out: pIC50 (converted)), 1.26 µM; with MCF7 (read-out: IC50) it was 1.12 µM; in the assay on MCF7 (read-out: pIC50 (converted)) it was 1 µM; in the assay on SF-268 (read-out: IC50) it was 1.08 µM; with SF-268 (read-out: pIC50 (converted)), 1 µM. In addition, the IC50 in assay [1] was found to be 45.6 µM.
As for `C[S+](CCCCc1ccccc1)CC(P(=O)([O-])O)P(=O)(O)O` (stereo unspecified), the IC50 is 47.9 µM with NCI-H460 (read-out: IC50); 50.1 µM in the assay on NCI-H460 (read-out: pIC50 (converted)); 45.7 µM with MCF7 (read-out: IC50); 50.1 µM in the assay on MCF7 (read-out: pIC50 (converted)); 43.9 µM in the assay with SF-268 (read-out: IC50); 39.8 µM in the assay on SF-268 (read-out: pIC50 (converted)).
`CCCCCCCC[S+](C)CC(P(=O)([O-])O)P(=O)(O)O` (stereo unspecified): the IC50 in the assay on NCI-H460 (read-out: IC50) was 12.3 µM; in the assay with NCI-H460 (read-out: pIC50 (converted)) it was 12.6 µM; in the assay with MCF7 (read-out: IC50), 21.4 µM; in the assay with MCF7 (read-out: pIC50 (converted)) it was 20 µM; with SF-268 (read-out: IC50), 14.7 µM; in the assay on SF-268 (read-out: pIC50 (converted)), 15.8 µM.
With `O=P([O-])(O)C(O)(CC[S+]1CCCC1)P(=O)(O)O` (stereo unspecified), the IC50 was 158 µM in the assay with NCI-H460 (read-out: IC50); 158 µM with NCI-H460 (read-out: pIC50 (converted)); 195 µM with MCF7 (read-out: IC50); 200 µM in the assay on MCF7 (read-out: pIC50 (converted)); 129 µM with SF-268 (read-out: IC50); 126 µM in the assay on SF-268 (read-out: pIC50 (converted)).
Consider `O=P([O-])(O)C(O)(C[S+]1CCCC1)P(=O)(O)O` (stereo unspecified), for which the IC50 was 126 µM with NCI-H460 (read-out: IC50); 126 µM in the assay with NCI-H460 (read-out: pIC50 (converted)); 100 µM in the assay with MCF7 (read-out: IC50); 100 µM in the assay with MCF7 (read-out: pIC50 (converted)); 101 µM in the assay on SF-268 (read-out: IC50); 100 µM in the assay on SF-268 (read-out: pIC50 (converted)).
Turning to `C[S+](CCCc1ccccc1)CC(O)(P(=O)([O-])O)P(=O)(O)O` (stereo unspecified), the IC50 in the assay on NCI-H460 (read-out: IC50) is 13.8 µM; in the assay with NCI-H460 (read-out: pIC50 (converted)), 12.6 µM; in the assay on MCF7 (read-out: IC50) it was 17.8 µM; in the assay with MCF7 (read-out: pIC50 (converted)), 15.8 µM; with SF-268 (read-out: IC50), 10.7 µM; in the assay on SF-268 (read-out: pIC50 (converted)), 10 µM.
With `C[S+](CCCOc1ccccc1)CC(O)(P(=O)([O-])O)P(=O)(O)O` (stereo unspecified), the IC50 is 16.6 µM in the assay with NCI-H460 (read-out: IC50); 15.8 µM in the assay with NCI-H460 (read-out: pIC50 (converted)); 93.3 µM in the assay with MCF7 (read-out: IC50); 100 µM with MCF7 (read-out: pIC50 (converted)); 34.5 µM in the assay on SF-268 (read-out: IC50); 31.6 µM with SF-268 (read-out: pIC50 (converted)).
Turning to `C[S+](CCCc1ccccc1)CCC(O)(P(=O)([O-])O)P(=O)(O)O` (stereo unspecified), the IC50 with NCI-H460 (read-out: IC50) was 66.1 µM; in the assay on NCI-H460 (read-out: pIC50 (converted)), 63.1 µM; in the assay with MCF7 (read-out: IC50), 105 µM; in the assay with MCF7 (read-out: pIC50 (converted)), 100 µM; with SF-268 (read-out: IC50), 65.9 µM; with SF-268 (read-out: pIC50 (converted)) it was 63.1 µM.
For the compound `C[S+](CCCOc1ccccc1)CCC(O)(P(=O)([O-])O)P(=O)(O)O` (stereo unspecified), the figures for the IC50 in the assay with NCI-H460 (read-out: IC50), in the assay with MCF7 (read-out: IC50) and in the assay with SF-268 (read-out: IC50) were 151 µM, 184 µM and 171 µM, respectively.
For the compound `CCCCCCCCCCC[S+](C)CC(P(=O)([O-])O)P(=O)(O)O` (stereo unspecified), the IC50 in the assay with NCI-H460 (read-out: IC50) amounted to 3.7 µM; in the assay with MCF7 (read-out: IC50), 14.2 µM; in the assay on SF-268 (read-out: IC50) it was 3.7 µM.
